In ChEMBL document CHEMBL1147875, “Novel 1-oxyl-2-substitutedphenyl-4,4,5,5-tetramethylimidazolines: synthesis, selectively analgesic action, and QSAR analysis” (2007):

Legend:
[1] = test system: Mus musculus; assay: Analgesic activity in ICR mouse assessed as pain threshold variation at 0.13 mmol/kg, ip after 30 mins by tail flick test; assay type: functional
Procedure, shortened: (§1)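 Male ICR mice (25 2 g), 12/12 light/dark cycle, 21 2 °C, acclimated one day. Single ip injection in 0.2 ml saline with 0.01 ml DMSO and 0.02 ml Tween 80. Tail-flick pain threshold measured before dosing (BPT) and at 30 min intervals for 150 min. PTV = (post-dose threshold − BPT)/BPT, averaged per animal. Saline controls; ANOVA, p < 0.05.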

[2] = test system: Mus musculus; assay: Analgesic activity in ICR mouse assessed as pain threshold variation at 0.13 mmol/kg, ip after 60 mins by tail flick test; assay type: functional; procedure, shortened: as §1
[3] = test system: Mus musculus; assay: Analgesic activity in ICR mouse assessed as pain threshold variation at 0.13 mmol/kg, ip after 90 mins by tail flick test; assay type: functional; procedure, shortened: as §1
[4] = test system: Mus musculus; assay: Analgesic activity in ICR mouse assessed as pain threshold variation at 0.13 mmol/kg, ip after 120 mins by tail flick test; assay type: functional; procedure, shortened: as §1
[5] = test system: Mus musculus; assay: Analgesic activity in ICR mouse assessed as pain threshold variation at 0.13 mmol/kg, ip after 150 mins by tail flick test; assay type: functional; procedure, shortened: as §1
[6] = test system: Mus musculus; assay: Effect on bleeding time in ICR mouse tail at 1.3 mmol/kg, ip after 5 mins; assay type: functional
Procedure, shortened: (§2)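 Mice given 1.30 mmol/kg body weight. Tail bleeding time measured before dosing and at 5, 15, 30 and 60 min after dosing. Saline as vehicle control.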

[7] = test system: Mus musculus; assay: Effect on bleeding time in ICR mouse tail at 1.3 mmol/kg, ip after 15 mins; assay type: functional; procedure, shortened: as §2
[8] = test system: Mus musculus; assay: Effect on bleeding time in ICR mouse tail at 1.3 mmol/kg, ip after 30 mins; assay type: functional; procedure, shortened: as §2
[9] = test system: Mus musculus; assay: Effect on bleeding time in ICR mouse tail at 1.3 mmol/kg, ip after 60 mins; assay type: functional; procedure, shortened: as §2
[10] = test system: Aorta; assay: Vasorelaxant activity in rat aortic strips assessed as inhibition of noradrenaline-induced vasoconstriction at 500 umol/l; assay type: functional; design: scale not given: the % may be the effect or the level left
[11] = test system: Aorta; assay: Vasorelaxant activity in rat aortic strips assessed as inhibition of noradrenaline-induced vasoconstriction at 100 umol/l; assay type: functional; design: scale not given: the % may be the effect or the level left
[12] = test system: Aorta; assay: Vasorelaxant activity in rat aortic strips assessed as inhibition of noradrenaline-induced vasoconstriction at 20 umol/l; assay type: functional; design: scale not given: the % may be the effect or the level left
[13] = test system: Mus musculus; assay: Analgesic activity in ICR mouse assessed as pain threshold variation at 0.013 mmol/kg, ip after 30 mins by tail flick test; assay type: functional, organism-based; procedure, shortened: as §1
[14] = test system: Mus musculus; assay: Analgesic activity in ICR mouse assessed as pain threshold variation at 0.013 mmol/kg, ip after 60 mins by tail flick test; assay type: functional, organism-based; procedure, shortened: as §1
[15] = test system: Mus musculus; assay: Analgesic activity in ICR mouse assessed as pain threshold variation at 0.013 mmol/kg, ip after 90 mins by tail flick test; assay type: functional, organism-based; procedure, shortened: as §1
[16] = test system: Mus musculus; assay: Analgesic activity in ICR mouse assessed as pain threshold variation at 0.013 mmol/kg, ip after 120 mins by tail flick test; assay type: functional, organism-based; procedure, shortened: as §1
[17] = test system: Mus musculus; assay: Analgesic activity in ICR mouse assessed as pain threshold variation at 0.013 mmol/kg, ip after 150 mins by tail flick test; assay type: functional, organism-based; procedure, shortened: as §1
[18] = test system: Mus musculus; assay: Analgesic activity in ICR mouse assessed as pain threshold variation at 0.0013 mmol/kg, ip after 30 mins by tail flick test; assay type: functional, organism-based; procedure, shortened: as §1
[19] = test system: Mus musculus; assay: Analgesic activity in ICR mouse assessed as pain threshold variation at 0.0013 mmol/kg, ip after 60 mins by tail flick test; assay type: functional, organism-based; procedure, shortened: as §1
[20] = test system: Mus musculus; assay: Analgesic activity in ICR mouse assessed as pain threshold variation at 0.0013 mmol/kg, ip after 90 mins by tail flick test; assay type: functional, organism-based; procedure, shortened: as §1
[21] = test system: Mus musculus; assay: Analgesic activity in ICR mouse assessed as pain threshold variation at 0.0013 mmol/kg, ip after 120 mins by tail flick test; assay type: functional, organism-based; procedure, shortened: as §1
[22] = test system: Mus musculus; assay: Analgesic activity in ICR mouse assessed as pain threshold variation at 0.0013 mmol/kg, ip after 150 mins by tail flick test; assay type: functional, organism-based; procedure, shortened: as §1

Row | Compound | Activity [1] | Activity [2] | Activity [3] | Activity [4] | Activity [5] | TIME [6] [h] | TIME [7] [h] | TIME [8] [h] | TIME [9] [h] | Activity [10] [%] | Activity [11] [%] | Activity [12] [%] | other results
1 | CC1(C)N=C(c2ccccc2[N+](=O)[O-])N([O])C1(C)C | 38.4 | 66.9 | 57.2 | 23.4 | 19.7 | 0.0326 | 0.0327 | 0.0326 | 0.0324 | 35.6 | 20.4 | 6.98 | –
2 | CC1(C)N=C(c2cccc(O)c2)N([O])C1(C)C | 49.6 | 50.3 | 54 | 72.7 | 70.8 | 0.033 | 0.0326 | 0.0331 | 0.0326 | 35.7 | 23 | 7.06 | Activity [13]: 35.7; Activity [14]: 37.8; Activity [15]: 42.8; Activity [16]: 59.9; Activity [17]: 52.1; Activity [18]: 24.2; Activity [19]: 25.6; Activity [20]: 30.7; Activity [21]: 35.2; Activity [22]: 33.5
3 | COc1ccc(C2=NC(C)(C)C(C)(C)N2[O])cc1OC | 44.9 | 60.2 | 59.5 | 78.4 | 55.6 | 0.0329 | 0.033 | 0.0332 | 0.0335 | 33.7 | 22.3 | 6.66 | –
4 | CC1(C)N=C(c2ccc(Cl)c(Cl)c2)N([O])C1(C)C | 50.6 | 72.8 | 55.7 | 28.8 | 27 | 0.0334 | 0.0331 | 0.0331 | 0.033 | 34.4 | 22.7 | 6.74 | –
5 | CC1(C)N=C(c2ccc3c(c2)OCO3)N([O])C1(C)C | 52.8 | 65 | 74 | 58.3 | 25.4 | 0.0326 | 0.0324 | 0.0328 | 0.0324 | 37.4 | 24.5 | 8.1 | –
6 | CC1(C)N=C(c2ccc(Br)cc2)N([O])C1(C)C | 41.3 | 35.6 | 59.8 | 60 | 76.5 | 0.0324 | 0.0326 | 0.0324 | 0.0326 | 34.8 | 23 | 6.89 | –
7 | COc1ccc(C2=NC(C)(C)C(C)(C)N2[O])cc1O | 33.1 | 48.2 | 48.4 | 56.4 | 59.8 | 0.0326 | 0.0325 | 0.0328 | 0.0326 | 16.6 | 11 | 5.36 | –
8 | COc1ccc(C2=NC(C)(C)C(C)(C)N2[O])cc1 | 35.3 | 103 | 99.3 | 68.7 | 53 | 0.0327 | 0.0324 | 0.0331 | 0.0331 | 35.1 | 23.1 | 6.88 | Activity [13]: 25; Activity [14]: 89.7; Activity [15]: 82.5; Activity [16]: 50.2; Activity [17]: 34.4; Activity [18]: 14.9; Activity [19]: 55.2; Activity [20]: 50.5; Activity [21]: 38.4; Activity [22]: 22.6
9 | CC1(C)N=C(c2ccccc2F)N([O])C1(C)C | 62.2 | 67.8 | 63.3 | 62 | 86.8 | 0.0331 | 0.0329 | 0.0328 | 0.0326 | 23.4 | 14.9 | 5 | Activity [13]: 49.3; Activity [14]: 51.3; Activity [15]: 50.7; Activity [16]: 49.8; Activity [17]: 64.5; Activity [18]: 31.3; Activity [19]: 33.5; Activity [20]: 31.8; Activity [21]: 30.4; Activity [22]: 44.5
10 | CC1(C)N=C(c2cccc([N+](=O)[O-])c2)N([O])C1(C)C | 49.8 | 66.4 | 47.4 | 43.5 | 41.8 | 0.0329 | 0.0324 | 0.0327 | 0.0328 | 34.3 | 22.1 | 6.72 | –
11 | CC1(C)N=C(c2ccccc2O)N([O])C1(C)C | 48.6 | 45.4 | 64.2 | 70.2 | 62.2 | 0.0324 | 0.0329 | 0.0325 | 0.0324 | 20.3 | 13.4 | 6.01 | –
12 | COc1ccc(C2=NC(C)(C)C(C)(C)N2[O])c(OC)c1 | 42 | 59.7 | 62.5 | 71.2 | 32.4 | 0.0331 | 0.0324 | 0.0327 | 0.0328 | 37.1 | 24 | 7.33 | –
13 | CC1(C)N=C(c2ccccc2)N(O)C1(C)C | 40.6 | 36.99 | 34 | 32.14 | 33.48 | – | – | – | – | 17.25 | 11.04 | 5.44 | Time [6]: 118.2 s; Time [7]: 117.4 s; Time [8]: 119.3 s; Time [9]: 118.2 s
14 | COc1cc(C2=NC(C)(C)C(C)(C)N2[O])ccc1O | 54.2 | 42.9 | 66.3 | 43.2 | 40.9 | 0.0327 | 0.0323 | 0.0327 | 0.0329 | 6.55 | 6.09 | 5.98 | –
15 | CC1(C)N=C(c2ccc(Cl)cc2Cl)N([O])C1(C)C | 39.6 | 63.3 | 48.4 | 30.5 | 14.8 | 0.0329 | 0.033 | 0.0326 | 0.0327 | 34.8 | 23 | 6.86 | –
16 | CC1(C)N=C(c2ccc(Cl)cc2)N([O])C1(C)C | 59.3 | 66.3 | 61.7 | 50.8 | 84.5 | 0.0331 | 0.0326 | 0.0328 | 0.0326 | 36.6 | 23.8 | 7.19 | –
17 | CC1(C)N=C(c2ccc(O)cc2)N([O])C1(C)C | 55.7 | 70.8 | 75.9 | 55.5 | 29.9 | 0.0328 | 0.0325 | 0.0326 | 0.0327 | 8.71 | 7.66 | 5.36 | –
18 | Cc1ccc(C2=NC(C)(C)C(C)(C)N2[O])cc1 | 40.2 | 53.6 | 43.7 | 35.2 | 25.5 | 0.0327 | 0.0324 | 0.0328 | 0.0328 | 31.8 | 20 | 7 | –
19 | CN(C)c1ccc(C2=NC(C)(C)C(C)(C)N2[O])cc1 | 30.4 | 35.5 | 36.2 | 34.3 | 27.9 | 0.0331 | 0.033 | 0.0329 | 0.0327 | 40 | 26 | 8.02 | –
20 | CC1(C)N=C(c2ccc([N+](=O)[O-])cc2)N([O])C1(C)C | 56.5 | 60.5 | 58 | 35.9 | 52.3 | 0.0332 | 0.0331 | 0.0329 | 0.033 | 36.5 | 24.4 | 7.36 | –
